The results in this text go back to ChEMBL document CHEMBL1150063, “Synergistic effect of flavones and flavonols against herpes simplex virus type 1 in cell culture. Comparison with the antiviral activity of propolis” (J Nat Prod, 1992).

By CC50 is commonly meant the concentration giving 50% cytotoxicity.

Series [1] is described as follows: Cytotoxicity against african green monkey Vero cells. Conditions: chlorocebus sabaeus. Format: cell-based. The method, boiled down: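 Uninfected Vero monolayers (ATCC CCL81; MEM with 10% newborn calf serum) in 25 cm2 flasks, 2.10^6 cells, four flasks per dilution, exposed to 0.05–5 mM in maintenance medium, diluted from DMSO stocks with MEM. After 96 h, morphology checked by microscopy; cells trypsinized and counted by trypan blue exclusion against untreated cultures. CC50 = concentration halving cell number.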

Series [2] deals with Human alphaherpesvirus 1. The series can be described thus: Antiviral activity against HSV1 in african green monkey Vero cells assessed as log reduction of virus titer at 32.4 ug/ml. Format: functional. In short, it runs like this: (§1)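 Vero (ATCC CCL81) monolayers, confluent and 1 day old, in microtiter plates. Compound was diluted from DMSO stock into MEM and added just before infection with HSV-1 strain H 29 S at 100 TCID50/well. Each drug was tested in sextuplicate at 37° for 72 h. Wells were freeze-thawed 3 times, pooled and clarified, then titrated by limit dilution (CPE, TCID50/ml). Activity is the log10 titer reduction versus untreated controls.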

Series [3] has as its system Human alphaherpesvirus 1. In words: Antiviral activity against HSV1 in african green monkey Vero cells assessed as log reduction of virus titer at 1.4 ug/ml. It is filed as functional. The method, boiled down: as §1
Series [4] relates to Human alphaherpesvirus 1. The series can be described thus: Antiviral activity against HSV1 in african green monkey Vero cells assessed as log reduction of virus titer at 2.8 ug/ml. Format: functional. In short, it runs like this:
as §1

The subject of series [5] is Human alphaherpesvirus 1. The series can be described thus: Antiviral activity against HSV1 in african green monkey Vero cells assessed as log reduction of virus titer at 21.6 ug/ml. It is filed as functional. In short, it runs like this: as §1
Series [6] has as its system Human alphaherpesvirus 1. The series can be described thus: Antiviral activity against HSV1 in african green monkey Vero cells assessed as log reduction of virus titer at 20.3 ug/ml. It is filed as functional. In short, it runs like this:
as §1

For series [7], the system named is Human alphaherpesvirus 1. The series can be described thus: Antiviral activity against HSV1 in african green monkey Vero cells assessed as log reduction of virus titer at 30.5 ug/ml. It is filed as functional. In short, it runs like this:
as §1

Series [8] relates to Human alphaherpesvirus 1. The series can be described thus: Antiviral activity against HSV1 in african green monkey Vero cells assessed as log reduction of virus titer at 5.4 ug/ml. It is filed as functional. The method, boiled down:
as §1

Series [9] concerns Human alphaherpesvirus 1. The series can be described thus: Antiviral activity against HSV1 in african green monkey Vero cells assessed as log reduction of virus titer at 40.6 ug/ml. Format: functional. In short, it runs like this: as §1
Series [10] relates to Human alphaherpesvirus 1. In words: Antiviral activity against HSV1 in african green monkey Vero cells assessed as log reduction of virus titer at 10.8 ug/ml. It is filed as functional. In short, it runs like this:
as §1

Series [11] concerns Human alphaherpesvirus 1. The series can be described thus: Antiviral activity against HSV1 in african green monkey Vero cells assessed as log reduction of virus titer at 24.1 ug/ml. Format: functional. The method, boiled down:
as §1

Series [12] relates to Human alphaherpesvirus 1. The series can be described thus: Antiviral activity against HSV1 in african green monkey Vero cells assessed as log reduction of virus titer at 22.9 ug/ml. It is filed as functional. In short, it runs like this:
as §1

Series [13] deals with Human alphaherpesvirus 1. In words: Antiviral activity against HSV1 in african green monkey Vero cells assessed as log reduction of virus titer at 45.7 ug/ml. Format: functional. In short, it runs like this:
as §1

Series [14] concerns Human alphaherpesvirus 1. In words: Antiviral activity against HSV1 in african green monkey Vero cells assessed as log reduction of virus titer at 34.3 ug/ml. Format: functional. The method, boiled down: as §1
For series [15], the system named is Human alphaherpesvirus 1. In words: Antiviral activity against HSV1 in african green monkey Vero cells assessed as log reduction of virus titer at 36.2 ug/ml. Format: functional. The method, boiled down: as §1
In series [16] the test system is Human alphaherpesvirus 1. In words: Antiviral activity against HSV1 in african green monkey Vero cells assessed as log reduction of virus titer at 12 ug/ml. Format: functional. The method, boiled down:
as §1

The subject of series [17] is Human alphaherpesvirus 1. The series can be described thus: Antiviral activity against HSV1 in african green monkey Vero cells assessed as log reduction of virus titer at 10 ug/ml. Format: functional. In short, it runs like this:
as §1

Series [18] relates to Human alphaherpesvirus 1. In words: Antiviral activity against HSV1 in african green monkey Vero cells assessed as log reduction of virus titer at 15 ug/ml. It is filed as functional. In short, it runs like this:
as §1

Series [19] has as its system Human alphaherpesvirus 1. The series can be described thus: Antiviral activity against HSV1 in african green monkey Vero cells assessed as log reduction of virus titer at 11.4 ug/ml. Format: functional. The method, boiled down: as §1
Series [20] deals with Human alphaherpesvirus 1. The series can be described thus: Antiviral activity against HSV1 in african green monkey Vero cells assessed as log reduction of virus titer at 5.7 ug/ml. Format: functional. The method, boiled down: as §1
Series [21] deals with Human alphaherpesvirus 1. The series can be described thus: Antiviral activity against HSV1 in african green monkey Vero cells assessed as log reduction of virus titer at 5 ug/ml. Format: functional. In short, it runs like this:
as §1

For series [22], the system named is Human alphaherpesvirus 1. The series can be described thus: Antiviral activity against HSV1 in african green monkey Vero cells assessed as log reduction of virus titer at 60.4 ug/ml. Format: functional. The method, boiled down:
as §1

In series [23] the test system is Human alphaherpesvirus 1. In words: Antiviral activity against HSV1 in african green monkey Vero cells assessed as log reduction of virus titer at 10.1 ug/ml. It is filed as functional. The method, boiled down:
as §1

The test system of series [24] is Human alphaherpesvirus 1. In words: Antiviral activity against HSV1 in african green monkey Vero cells assessed as log reduction of virus titer at 48.3 ug/ml. It is filed as functional. In short, it runs like this: as §1
The test system of series [25] is Human alphaherpesvirus 1. In words: Antiviral activity against HSV1 in african green monkey Vero cells assessed as log reduction of virus titer at 72.5 ug/ml. Format: functional. The method, boiled down: as §1

Values after ≈ are worked out from the molar mass of the structure shown.

Consider `O=c1cc(-c2ccc(O)cc2)oc2cc(O)cc(O)c12` [APIGENIN], for which the CC50 in series [1] is 54 µg/mL (≈ 200 µM). In addition, the Activity with Human alphaherpesvirus 1 [2] was determined as 1.5; with Human alphaherpesvirus 1 [3], 0.25; in the series with Human alphaherpesvirus 1 [4], 0.4; in the series on Human alphaherpesvirus 1 [5], 1.

On to `O=c1cc(-c2ccccc2)oc2cc(O)cc(O)c12` [CHRYSIN], for which the Activity with Human alphaherpesvirus 1 [6] is reported as 0.5; with Human alphaherpesvirus 1 [7], 0.8; in the series on Human alphaherpesvirus 1 [8], 0.25; in the series with Human alphaherpesvirus 1 [9], 1.1; with Human alphaherpesvirus 1 [10], 0.5. In series [1], half-maximal cytotoxicity (CC50) was put at 76.2 µg/mL (≈ 300 µM).

The molecule `O=c1c(O)c(-c2ccccc2)oc2cc(O)cc(O)c12` [GALANGIN] came in with a CC50 in [1] of 43.2 µg/mL (≈ 160 µM). Moreover, the Activity is 2.3 in the series on Human alphaherpesvirus 1 [10] and 3.5 in the series with Human alphaherpesvirus 1 [5].

As for `O=c1c(O)c(-c2ccc(O)cc2)oc2cc(O)cc(O)c12` [KAEMPFEROL], the Activity is 0.75 with Human alphaherpesvirus 1 [11]; 1.5 with Human alphaherpesvirus 1 [12]; 3.5 in the series on Human alphaherpesvirus 1 [13]; 3.1 in the series with Human alphaherpesvirus 1 [14]; 1.25 with Human alphaherpesvirus 1 [15]; 0.1 in the series with Human alphaherpesvirus 1 [16]. In series [1], this molecule showed a 50% cytotoxic concentration (CC50) of 91.5 µg/mL (≈ 320 µM).

In the case of `O=c1cc(-c2ccc(O)c(O)c2)oc2cc(O)cc(O)c12` [LUTEOLIN], the Activity in the series with Human alphaherpesvirus 1 [17] was 1; with Human alphaherpesvirus 1 [18] it was 1.5; in the series on Human alphaherpesvirus 1 [19] it was 2.2; in the series with Human alphaherpesvirus 1 [20], 0.9. The molecule also displayed a CC50 in [1] of 22.9 µg/mL (≈ 80 µM).

In the case of `O=c1c(O)c(-c2ccc(O)c(O)c2)oc2cc(O)cc(O)c12` [QUERCETIN], the Activity in the series with Human alphaherpesvirus 1 [21] came out at 0; in the series on Human alphaherpesvirus 1 [22] it was 2; with Human alphaherpesvirus 1 [23] it was 0.3; with Human alphaherpesvirus 1 [24] it was 1.4; in the series on Human alphaherpesvirus 1 [25], 2.3. Also, in [1], the CC50 is 151 µg/mL (≈ 500 µM).
